Data set [1] addresses T1, Melanocyte-stimulating hormone receptor (Homo sapiens, UniProt Q01726). The data set is described as follows: Agonist activity at human MC1R expressed in CHO cells after 4 hrs by luciferase reporter gene assay relative to alpha-melanocyte stimulating hormone. In kind it is functional, cell-based. Details: concentration or dose not given beside the values. In a few lines: (§1)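 CHO-6xCRE-luc+ cells expressing the human receptor, plated at 4000 cells/well in DMEM/F12 with 10% FBS 48 h before assay. Switched to serum-free medium 16 h before compound addition, then incubated 4 h at 37 °C. Luciferase read after 10 min dark adaptation. Activity expressed as % of fold stimulation by 1 × 10^-7 M NDP-aMSH (duplicate control wells).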
Target sequence in this assay (Q01726 whole entry, looked up): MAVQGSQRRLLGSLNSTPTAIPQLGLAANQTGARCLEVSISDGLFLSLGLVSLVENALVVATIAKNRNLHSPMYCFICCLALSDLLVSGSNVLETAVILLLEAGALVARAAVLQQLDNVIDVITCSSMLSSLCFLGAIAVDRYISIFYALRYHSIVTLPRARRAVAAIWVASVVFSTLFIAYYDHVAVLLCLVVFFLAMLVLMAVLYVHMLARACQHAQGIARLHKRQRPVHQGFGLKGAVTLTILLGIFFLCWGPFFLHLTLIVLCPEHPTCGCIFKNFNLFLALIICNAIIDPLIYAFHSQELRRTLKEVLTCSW
(Reporter assays use an easily measured gene product as a stand-in for the process of interest.)

In data set [2] the test system is Rattus norvegicus. The experiment in a line: Anorexigenic activity in lean Sprague-Dawley rat assessed as suppression of peptide YY-induced food intake at 100 pmol, icv administered 15 mins before peptide YY challenge measured for 3 hrs in presence of MC4R antagonist SHU9119. In kind it is functional, organism-based. The method in brief: (§2)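 Lean Sprague-Dawley rats (~400 g) with third-ventricle cannulae. Saline or 1 nmol SHU9119 given ICV 30 min before vehicle (2% DMSO/saline) or test compound ICV. 0.23 nmol PYY given ICV 15 min later. Powdered chow intake logged every half hour for 3 h. N = 7–8 per group.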

The target of data set [3] is T2, Melanocortin receptor 4 (Homo sapiens, UniProt P32245). The data set is described as follows: Agonist activity at human MC4R expressed in CHO cells after 4 hrs by luciferase reporter gene assay relative to alpha-melanocyte stimulating hormone. In kind it is functional, cell-based. The method in brief:
as §1

Data set [4] concerns the target T2, Melanocortin receptor 4. The experiment in a line: Agonist activity at human MC4R expressed in CHO cells after 4 hrs by luciferase reporter gene assay. The format is functional, cell-based. In a few lines: as §1
Data set [5] deals with Rattus norvegicus. The data set is described as follows: Anorexigenic activity in lean Sprague-Dawley rat assessed as suppression of peptide YY-induced food intake at 100 pmol, icv administered 15 mins before peptide YY challenge measured for 3 hrs. In kind it is functional, organism-based. In a few lines:
as §2

Data set [6] relates to Rattus norvegicus. The data set is described as follows: Anorexigenic activity in lean Sprague-Dawley rat assessed as suppression of peptide YY-induced nocturnal food intake during dark cycle period at 25 mg/kg, po administered 30 mins before peptide YY challenge. In kind it is functional, organism-based. Also noted: dose 25 mg/kg. In a few lines:
(§3)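 Sated lean Sprague-Dawley rats with third-ventricle cannulae dosed by oral gavage at 10:30 AM. Vehicle was 50% PEG500/25% EtOH/25% water. 0.23 nmol PYY given ICV in sterile saline at 11:00 AM. Intake logged every half hour through the light period and the dark cycle (6 PM–6 AM). N = 5/group.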

Data set [7] in a line: AUC (0 to infinity) in Sprague-Dawley rat at 10 mg/kg, po. The format is ADME, organism-based. Details: dose 10 mg/kg, route oral, time infinity. The note with it: plasma. In a few lines:
(§4)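 Single oral dose to Sprague Dawley rats, given as a suspension in 50% PEG/25% EtOH/25% H2O. Plasma samples collected over time to build the pharmacokinetic profile.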

Data set [8] concerns Rattus norvegicus. The data set is described as follows: Anorexigenic activity in lean Sprague-Dawley rat assessed as suppression of nocturnal food intake during dark cycle period at 25 mg/kg, po administered prior to onset of nocturnal cycle. In kind it is functional.
Data set [9] can be described thus: Tmax in Sprague-Dawley rat at 10 mg/kg, po. In kind it is ADME, organism-based. Also noted: dose 10 mg/kg, route oral. The note with it: in vivo. In a few lines:
as §4

Data set [10] can be described thus: Oral bioavailability in Sprague-Dawley rat at 10 mg/kg. The note with it: in vivo. In kind it is ADME, organism-based. In a few lines:
as §4

Data set [11] is described as follows: Cmax in Sprague-Dawley rat at 10 mg/kg, po. Conditions: in vivo. The format is ADME, organism-based. Details: dose 10 mg/kg, route oral. The method in brief:
as §4

The nature of data set [12]: Half life in Sprague-Dawley rat at 10 mg/kg, po. Conditions: in vivo. Also noted: dose 10 mg/kg, route oral. The format is ADME, organism-based. The method in brief:
as §4

For data set [13], the system named is Rattus norvegicus. The data set is described as follows: Anorexigenic activity in lean Sprague-Dawley rat assessed as suppression of peptide YY-induced food intake during day light cycle period at 5 mg/kg, po administered 30 mins before peptide YY challenge. The format is functional, organism-based. Also noted: dose 5 mg/kg. The method in brief: as §3
The target in data set [14] is T1, Melanocyte-stimulating hormone receptor. The experiment in a line: Agonist activity at human MC1R expressed in CHO cells after 4 hrs by luciferase reporter gene assay. In kind it is functional, cell-based. The method in brief: as §1
Target sequence in this assay (Q01726 whole entry): as the sequence (Q01726 whole entry, looked up) above
For data set [15], the system named is Rattus norvegicus. The data set is described as follows: Anorexigenic activity in lean Sprague-Dawley rat assessed as suppression of peptide YY-induced food intake during day light cycle period at 25 mg/kg, po administered 30 mins before peptide YY challenge. The format is functional, organism-based. Also noted: dose 25 mg/kg. In a few lines:
as §3

Data set [16] addresses T1, Melanocyte-stimulating hormone receptor. The data set is described as follows: Agonist activity at human MC1R expressed in CHO cells at 10 uM after 4 hrs by luciferase reporter gene assay relative to alpha-melanocyte stimulating hormone. In kind it is functional, cell-based. The method in brief:
as §1
Target sequence in this assay (Q01726 whole entry, looked up): as above

Data set [17] addresses T2, Melanocortin receptor 4. The experiment in a line: Agonist activity at human MC4R expressed in CHO cells at 10 uM after 4 hrs by luciferase reporter gene assay relative to alpha-melanocyte stimulating hormone. The format is functional, cell-based. In a few lines:
as §1

The species named for another data set is Homo sapiens. The experiment in a line: Selectivity for human MC1R over human MC4R.

Calls of active or inactive are those of the source. No cut-off for these calls is given here. Bounds are passed on as bounds.

The AUC(0-inf) is total exposure, with the tail of the curve extrapolated. The inhibition in vivo is the share of the control response that was lost under treatment. For orientation: Tmax means the time from dosing to the highest level. One may read the bioavailability as the share of a dose that reaches the circulation, judged against a reference dose that is usually intravenous. One may read the Cmax as the peak of the concentration-time curve. Broadly, the half-life is how long it takes for the measured level to halve.

T2 sequence (P32245 whole entry): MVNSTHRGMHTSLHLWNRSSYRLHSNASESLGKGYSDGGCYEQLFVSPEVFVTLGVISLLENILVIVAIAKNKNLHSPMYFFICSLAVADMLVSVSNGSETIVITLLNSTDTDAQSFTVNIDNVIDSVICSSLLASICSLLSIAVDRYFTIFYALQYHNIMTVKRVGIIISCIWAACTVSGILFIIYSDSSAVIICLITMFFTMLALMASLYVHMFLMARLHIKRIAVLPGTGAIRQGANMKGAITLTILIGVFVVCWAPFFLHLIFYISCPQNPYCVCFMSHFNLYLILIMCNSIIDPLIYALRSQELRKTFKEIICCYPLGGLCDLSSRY

Take `COc1ccc(N(C(=O)CN2C=CN(c3ccccc3)C(=O)C(Cc3n[nH]c4ccccc34)C2=O)C(C)C)cc1` (racemic): the Activity is 68% in data set [1] and 45 at Melanocortin receptor 4 [3]. For the same molecule, in the data set with Rattus norvegicus [2], the inhibition entry is “inactive”. For the same molecule, the EC50 at Melanocortin receptor 4 [4] (read-out: pEC50 (converted)) is 0.708 µM. Also, the inhibition result in the data set with Rattus norvegicus [5] was “Active”.
Consider `COc1ccc(N(C(=O)CN2C=CN(c3ccccc3)C(=O)[C@H](Cc3n[nH]c4ccccc34)C2=O)C(C)C)cc1`, for which the inhibition entry with Rattus norvegicus [6], with Rattus norvegicus [13] and in the data set with Rattus norvegicus [15] was “Active” in each case. Also, the Activity in data set [1] turned out to be 82%; on Melanocortin receptor 4 [3] it was 53. The AUC(0-inf) in data set [7] was 260 ng·h/mL. In addition, the inhibition in vivo at 25 mg/kg with Rattus norvegicus [8] is 20%. Further, the Tmax in [9] came out at 0.67 h. Also, the bioavailability in data set [10] amounted to 6.2%. In data set [11], the Cmax was 123 ng/mL. In addition, the EC50 was 0.339 µM on Melanocortin receptor 4 [4] (read-out: pEC50 (converted)) and 0.0158 µM in data set [14] (read-out: pEC50 (converted)). In data set [12], the half-life is 1.5 h.
For `CC(C)N(C(=O)CN1C=CN(c2ccccc2)C(=O)[C@@H](Cc2n[nH]c3cc(F)ccc23)C1=O)c1ccccc1`, the Efficacy in data set [16] was found to be 2%; at Melanocortin receptor 4 [17], 0%. Besides, the EC50 (on Melanocortin receptor 4 [4] (read-out: EC50); in [14] (read-out: EC50)) was greater than 30 µM each time.
For the molecule `COc1ccc(N(C(=O)CN2C=CN(C3CCCCC3)C(=O)C(Cc3n[nH]c4ccccc34)C2=O)C(C)C)cc1` (racemic), the Efficacy in data set [16] was found to be 25%; on Melanocortin receptor 4 [17] it was 19%. For the same molecule, the EC50 (at Melanocortin receptor 4 [4] (read-out: EC50); in data set [14] (read-out: EC50)) was greater than 30 µM throughout.
`CC(C)N(C(=O)CN1C=CN(c2ccccc2)C(=O)[C@@H](Cc2n[nH]c3ccccc23)C1=O)c1ccccc1`: the results for the Efficacy (in [16]; on Melanocortin receptor 4 [17]) were 9% and 3%, respectively. For the same molecule, the EC50 (on Melanocortin receptor 4 [4] (read-out: EC50); in data set [14] (read-out: EC50)) was greater than 30 µM throughout.
As for `O=C(CN1C=CN(c2ccccc2)C(=O)C(Cc2n[nH]c3ccccc23)C1=O)CP(=O)(O)Oc1ccccc1` (racemic), the results for the Efficacy (in [16]; on Melanocortin receptor 4 [17]) were 3% and 4%, respectively. The EC50 (on Melanocortin receptor 4 [4] (read-out: EC50); in data set [14] (read-out: EC50)) was greater than 30 µM throughout.
As to `O=C1C(Cc2n[nH]c3cc(F)ccc23)C(=O)N(c2ccccc2)C=CN1CC(=O)N1CCCCc2ccccc21` (racemic), the figures for the Activity (in data set [1]; at Melanocortin receptor 4 [3]) were 61% and 16, respectively. Besides, the EC50 on Melanocortin receptor 4 [4] (read-out: pEC50 (converted)) was 0.437 µM. Besides, the Selectivity ratio in the data set filed under Homo sapiens is greater than 100.
For `O=C(CN1C=CN(c2ccccc2)C(=O)C(Cc2n[nH]c3ccccc23)C1=O)CP(=O)(Oc1ccccc1)Oc1ccccc1` (racemic), the Efficacy in data set [16] worked out at 1%; on Melanocortin receptor 4 [17], 5%. In addition, the EC50 (at Melanocortin receptor 4 [4] (read-out: EC50); in data set [14] (read-out: EC50)) was greater than 30 µM throughout.

Source of the values: ChEMBL document CHEMBL1157626, “A concise synthesis of 1,4-dihydro-[1,4]diazepine-5,7-dione, a novel 7-TM receptor ligand core structure with melanocortin receptor agonist activity” (Bioorg Med Chem, 2010).
